The nature of data set [1]: folding enthalpy; higher = less favourable; fluorescence melt of hairpins on a sequencing array, two-state fit. The following applies: sodium 0.088 M. The essentials: (§1)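 To match UV melts, fitted temperatures were raised by 9.35 °C. These fits were bootstrapped two-state models that gave melting temperature and folding enthalpy, combined by inverse variance over four replicates. The input was normalised Cy3 fluorescence of library hairpins with annealed Cy3 and quencher oligos on a sequenced MiSeq flow cell, imaged in 50 mM Na-HEPES pH 8.0, 25 mM NaCl in 2.5 °C steps up to 60 °C.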

Data set [2] can be described thus: melting temperature; fluorescence melt of hairpins on a sequencing array, two-state fit, raised by 9.35 °C to match UV melts. The following applies: sodium 0.088 M. The essentials:
as §1

Turning to GCGCAGCGAAAGCTAGGC ((..(((....)))..)), the folding enthalpy in data set [1] is -5.67 kcal/mol. The Tm in data set [2] is 39.7 °C.
Consider GCGCAGCGAAAGCTCGC (((.(((....)))))), for which, in data set [1], the folding enthalpy was -15.8 kcal/mol. The Tm in data set [2] is 63.3 °C.
The corresponding values for GCGCAGCGAAAGCTCGGC ((..(((....)))..)) are -7.59 kcal/mol and 40.3 °C.
The corresponding values for GCGCAGCGAAAGCTTAGC ((..(((....)))..)) are -9.17 kcal/mol and 40.5 °C.
For the sequence GCGCAGCGAAAGCTTGGC ((..(((....)))..)), the folding enthalpy in data set [1] was -6.35 kcal/mol. In data set [2], the Tm was 38.5 °C.
On the same counts, the results for GCGCAGGGAAACCCGCGC ((((.((....)).)))) are -34 kcal/mol and 66.8 °C.
On the same counts, the results for GCGCAGGGAAACCTGTGC ((.((((....)))).)) are -28 kcal/mol and 57.7 °C.
Take GCGCATCCGAAAGGACGC (((..(((....)))))): the folding enthalpy in data set [1] is -20.5 kcal/mol. Further, in data set [2], the Tm turned out to be 50.2 °C.
GCGCATGGAAACGTGTGC ((.((.(....).)).)): the folding enthalpy in data set [1] was -36.7 kcal/mol. Moreover, the Tm in data set [2] came out at 46.6 °C.
Turning to GCGCCAGGAAACCGACGC (((.(.(....).).))), the folding enthalpy in data set [1] was -29.5 kcal/mol. Besides, in data set [2], the Tm is 39.4 °C.
On the same counts, the results for GCGCCCGAAAGGGAACGC ((((((....)))..))) are -33.4 kcal/mol and 54.7 °C.
On the same counts, the results for GCGCCCGAAAGGGATCGC ((((((....)))..))) are -20.4 kcal/mol and 51.8 °C.
The corresponding values for GCGCCCGAAAGGGCCCGC ((((((....)))..))) are -9.91 kcal/mol and 44.7 °C.
Consider GCGCCCGAAAGGGTACGC ((((((....)))..))), for which the folding enthalpy in data set [1] is -27.4 kcal/mol. Moreover, in data set [2], the Tm worked out at 55.1 °C.
On the same counts, the results for GCGCCCGCGAAAGCGCGC (((..(((....)))))) are -16.2 kcal/mol and 58.5 °C.
The corresponding values for GCGCCGCGAAAGCAACGC (((..((....))..))) are -18.1 kcal/mol and 51.1 °C.
The corresponding values for GCGCCGCGAAAGCAGAGC ((.(.((....)).).)) are -27.8 kcal/mol and 66.7 °C.
Turning to GCGCCGCGAAAGCCACGC (((..((....))..))), in data set [1], the folding enthalpy is -17.4 kcal/mol. Further, the Tm in data set [2] came out at 50.1 °C.
The corresponding values for GCGCCGCGAAAGCCGAGC ((.(.((....)).).)) are -18.9 kcal/mol and 50.5 °C.
For the sequence GCGCCGCGAAAGCGAGGC ((..(((....)))..)), the folding enthalpy in data set [1] was -13.7 kcal/mol. In addition, the Tm in data set [2] worked out at 54.8 °C.
Regarding GCGCCGCGAAAGCGCTGC ((..(((....)))..)), the folding enthalpy in data set [1] was -15.6 kcal/mol. Further, the Tm in data set [2] worked out at 61.1 °C.
The corresponding values for GCGCCGCGAAAGCGTAGC ((..(((....)))..)) are -13.5 kcal/mol and 59.1 °C.
In the case of GCGCCGCGAAAGCTACGC (((..((....))..))), the folding enthalpy in data set [1] is -20.9 kcal/mol. For the same sequence, the Tm in data set [2] is 53.5 °C.
The corresponding values for GCGCCGCGAAAGCTGGGC ((.(.((....)).).)) are -16.1 kcal/mol and 57 °C.
Take GCGCCGGCGAAAGCCCGC (((..(((....)))))): in data set [1], the folding enthalpy is -15.2 kcal/mol. In data set [2], the Tm turned out to be 55.5 °C.
The corresponding values for GCGCCTCCGAAAGGACGC (((..(((....)))))) are -25.2 kcal/mol and 50.1 °C.
On the same counts, the results for GCGCCTCGAAAGAGACGC (((.(((....))).))) are -25.5 kcal/mol and 59.4 °C.
Turning to GCGCCTGCGAAAGCACGC (((..(((....)))))), the folding enthalpy in data set [1] is -16.7 kcal/mol. The Tm in data set [2] came out at 47.7 °C.
For GCGCCTGGAAACAGACGC (((.(((....))).))), in data set [1], the folding enthalpy is -29.4 kcal/mol. The Tm in data set [2] was 55.8 °C.
GCGCCTTCGAAAGAACGC (((..(((....)))))): the folding enthalpy in data set [1] is -19.2 kcal/mol. Also, the Tm in data set [2] turned out to be 38.6 °C.
The corresponding values for GCGCGAACGAAAGTTCGC (((..(((....)))))) are -6.27 kcal/mol and 68.4 °C.
The corresponding values for GCGCGACGAAAGTCTCGC (((.(((....))).))) are -34.3 kcal/mol and 60.6 °C.
With GCGCGAGGAAACTTGCGC ((((.((....)).)))), in data set [1], the folding enthalpy is -38.1 kcal/mol. Moreover, the Tm in data set [2] was determined as 65.6 °C.
On to GCGCGCGAAAGCGTTCGC ((((((....)))..))), for which the folding enthalpy in data set [1] was -14.6 kcal/mol. Moreover, the Tm in data set [2] is 53.3 °C.
As to GCGCGGCGAAAGCACCGC (((..((....))..))), the folding enthalpy in data set [1] is -16.6 kcal/mol. The Tm in data set [2] stood at 56.1 °C.
For the sequence GCGCGGCGAAAGCCCCGC (((.(((....))).))), in data set [1], the folding enthalpy is -37.7 kcal/mol. In addition, the Tm in data set [2] was determined as 59.4 °C.
For the sequence GCGCGGCGAAAGCGGGGC ((.(.((....)).).)), the folding enthalpy in data set [1] was -27.7 kcal/mol. In addition, the Tm in data set [2] was found to be 64.4 °C.
Turning to GCGCGGCGAAAGCTGAGC ((.(.((....)).).)), the folding enthalpy in data set [1] is -31.1 kcal/mol. The Tm in data set [2] was 63.2 °C.
For the sequence GCGCGGCGAAAGCTTCGC (((..((....))..))), the folding enthalpy in data set [1] is -20.8 kcal/mol. Also, the Tm in data set [2] stood at 55.8 °C.
GCGCGGGGAAACCCACGC (((.(((....))).))): the folding enthalpy in data set [1] was -35 kcal/mol. For the same sequence, the Tm in data set [2] turned out to be 61.6 °C.
Turning to GCGCGTACGAAAGTACGC (((..(((....)))))), the folding enthalpy in data set [1] was -6.65 kcal/mol. The Tm in data set [2] is 63.2 °C.
On the same counts, the results for GCGCTACGAAAGTAACGC (((.(((....))).))) are -41.1 kcal/mol and 56.5 °C.
The corresponding values for GCGCTAGCGAAAGCTCGC (((..(((....)))))) are -10.7 kcal/mol and 45.4 °C.
The corresponding values for GCGCTAGGAAACCAACGC (((.(.(....).).))) are -10.5 kcal/mol and 28.6 °C.
Consider GCGCTAGGAAACCAGCAC (.(((.(....).))).), for which the folding enthalpy in data set [1] is -9.67 kcal/mol. Besides, the Tm in data set [2] is 26.8 °C.
For the sequence GCGCTAGGAAACTAGCAC (.(((((....))))).), in data set [1], the folding enthalpy was -15.4 kcal/mol. For the same sequence, in data set [2], the Tm is 44 °C.
With GCGCTAGGAAACTAGTGC ((.((((....)))).)), the folding enthalpy in data set [1] was -44.7 kcal/mol. In data set [2], the Tm was determined as 53.3 °C.
On the same counts, the results for GCGCTCACGAAAGTGCGC (((..(((....)))))) are -37.8 kcal/mol and 60 °C.
For the sequence GCGCTCCCGAAAGGGCGC (((..(((....)))))), the folding enthalpy in data set [1] is -35 kcal/mol. Also, in data set [2], the Tm came to 62.2 °C.
Turning to GCGCTCCGAAAGGACCGC (((.(((....))).))), the folding enthalpy in data set [1] is -44.6 kcal/mol. For the same sequence, the Tm in data set [2] was found to be 53 °C.
Turning to GCGCTCGAAAGAGACCGC ((((((....)))..))), the folding enthalpy in data set [1] is -21.8 kcal/mol. Further, the Tm in data set [2] is 44.9 °C.
As to GCGCTCGAAAGAGCCGC ((((((....))).))), the folding enthalpy in data set [1] is -18.7 kcal/mol. The Tm in data set [2] was determined as 62.4 °C.
On the same counts, the results for GCGCTCGAAAGAGTACGC ((((((....)))..))) are -25.6 kcal/mol and 50 °C.
On the same counts, the results for GCGCTGCGAAAGCACGC (((.(((....)))))) are -17.6 kcal/mol and 69.2 °C.
The corresponding values for GCGCTGCGAAAGCGACGC (((..((....))..))) are -26.8 kcal/mol and 63.7 °C.
On to GCGCTGCGAAAGCGGGGC ((.(.((....)).).)), for which the folding enthalpy in data set [1] is -28.8 kcal/mol. Further, the Tm in data set [2] was found to be 67.8 °C.
On the same counts, the results for GCGCTGCGAAAGCTACGC (((..((....))..))) are -23 kcal/mol and 55.8 °C.
Take GCGCTGGGAAACCAGCAC (.(((((....))))).): the folding enthalpy in data set [1] was -11.9 kcal/mol. Moreover, the Tm in data set [2] was found to be 50.4 °C.
GCGCTGGGAAACCAGTGC ((.((((....)))).)): the folding enthalpy in data set [1] is -45.9 kcal/mol. Further, in data set [2], the Tm is 60.6 °C.
As to GCGCTTACGAAAGTACGC (((..(((....)))))), the folding enthalpy in data set [1] was -21.4 kcal/mol. Also, in data set [2], the Tm was 46.2 °C.
On the same counts, the results for GCGCTTGCGAAAGCACGC (((..(((....)))))) are -15.9 kcal/mol and 55.2 °C.
Regarding GCGGAACGAAAGTTCGC (((.(((....)))))), the folding enthalpy in data set [1] is -24.4 kcal/mol. Also, the Tm in data set [2] was 58.9 °C.
Turning to GCGGAATCCCGC ((((....)))), the folding enthalpy in data set [1] was -22.1 kcal/mol. Moreover, in data set [2], the Tm was found to be 53.9 °C.
On the same counts, the results for GCGGAATCGAAAGATCGC (((..(((....)))))) are -25.8 kcal/mol and 45.5 °C.
As to GCGGACACGAAAGTGCGC (((..(((....)))))), the folding enthalpy in data set [1] was -26.1 kcal/mol. The Tm in data set [2] worked out at 55.6 °C.
On the same counts, the results for GCGGACCACCGC ((((....)))) are -24.2 kcal/mol and 59.9 °C.
Turning to GCGGACGAAAGTCAACGC ((((((....)))..))), in data set [1], the folding enthalpy is -42 kcal/mol. Moreover, the Tm in data set [2] was determined as 54.3 °C.
GCGGACGAAAGTCTCGC ((((((....))).))): in data set [1], the folding enthalpy was -18.9 kcal/mol. Also, in data set [2], the Tm came to 55.2 °C.
Turning to GCGGACGAAAGTCTTCGC ((((((....)))..))), in data set [1], the folding enthalpy is -23.4 kcal/mol. In addition, in data set [2], the Tm turned out to be 45.9 °C.
For the sequence GCGGACGCCGC ((((...)))), in data set [1], the folding enthalpy was -19.1 kcal/mol. For the same sequence, in data set [2], the Tm came to 58.3 °C.
For the sequence GCGGACGGAAACATCCGC (((((.(....).))))), in data set [1], the folding enthalpy is -39.2 kcal/mol. Moreover, the Tm in data set [2] was found to be 52.9 °C.
The corresponding values for GCGGACGGAAACGTCTGC ((.((((....)))).)) are -36.3 kcal/mol and 65.9 °C.
The corresponding values for GCGGACTACCGC ((((....)))) are -27.9 kcal/mol and 54 °C.
